Results reported in ChEMBL document CHEMBL4024721, “C-2 (E)-4-(Styryl)aniline substituted diphenylpyrimidine derivatives (Sty-DPPYs) as specific kinase inhibitors targeting clinical resistance related EGFRT790M mutant” (Bioorg Med Chem, 2017).

What was measured:
[1] = biological target: Epidermal growth factor receptor (Homo sapiens, UniProt P00533, L858R/T790M)
[2] = test system: Epidermal growth factor receptor (Homo sapiens), P00533 [L858R,T790M]; assay: Potency index, ratio of gefitinib IC50 to test compound IC50 for recombinant human EGFR T790M/L858R double mutant (695 to end residues)
A-431 = assay: Antiproliferative activity against human A431 cells harboring wild type EGFR assessed as decrease in cell viability after 72 hrs by MTT assay; format: ADME, cell-based; details: A-431, 72 h
A549 = assay: Antiproliferative activity against human A549 cells harboring EGFR K-ras mutant assessed as decrease in cell viability after 72 hrs by MTT assay; format: functional, cell-based; details: A549, 72 h
[3] = Antiproliferative activity against NHBE cells assessed as decrease in cell viability after 72 hrs by MTT assay; format: ADME, cell-based; details: Homo sapiens
[4] = biological target: Epidermal growth factor receptor (Homo sapiens, UniProt P00533); format: ADME
HCC827 = assay: Antiproliferative activity against human HCC827 cells harboring EGFR del E746 to A750 mutant assessed as decrease in cell viability after 72 hrs by MTT assay; format: functional, cell-based; details: HCC827, 72 h
NCI-H1975 [5] = assay: Antiproliferative activity against human NCI-H1975 cells harboring EGFR T790M/L858R double mutant assessed as decrease in cell viability after 72 hrs by MTT assay; format: functional, cell-based; details: NCI-H1975, 72 h
NCI-H1975 [6] = assay: Induction of apoptosis in human NCI-H1975 cells harboring EGFR T790M/L858R double mutant assessed as late apoptotic cells at 4 uM after 72 hrs by annexin V/FITC staining-based flow cytometric method relative to control; format: functional
How it was run: (§1)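 H1975 cells (ATCC), grown as monolayers at 37 °C in humidified 5% CO2, were incubated with compound at the indicated concentrations for 72 h. They were then stained with annexin V/FITC and analysed by flow cytometry. The data shown come from one representative experiment.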

NCI-H1975 [7] = assay: Induction of apoptosis in human NCI-H1975 cells harboring EGFR T790M/L858R double mutant assessed as necrotic cells at 1 uM after 72 hrs by annexin V/FITC staining-based flow cytometric method relative to control; format: functional
How it was run: as §1

NCI-H1975 [8] = assay: Induction of apoptosis in human NCI-H1975 cells harboring EGFR T790M/L858R double mutant assessed as late apoptotic cells at 8 uM after 72 hrs by annexin V/FITC staining-based flow cytometric method relative to control; format: functional
How it was run: as §1

NCI-H1975 [9] = assay: Induction of apoptosis in human NCI-H1975 cells harboring EGFR T790M/L858R double mutant assessed as early apoptotic cells at 8 uM after 72 hrs by annexin V/FITC staining-based flow cytometric method relative to control; format: functional
How it was run: as §1

NCI-H1975 [10] = assay: Induction of apoptosis in human NCI-H1975 cells harboring EGFR T790M/L858R double mutant assessed as necrotic cells at 8 uM after 72 hrs by annexin V/FITC staining-based flow cytometric method relative to control; format: functional
How it was run: as §1

NCI-H1975 [11] = assay: Induction of apoptosis in human NCI-H1975 cells harboring EGFR T790M/L858R double mutant assessed as early apoptotic cells at 1 uM after 72 hrs by annexin V/FITC staining-based flow cytometric method relative to control; format: functional
How it was run: as §1

NCI-H1975 [12] = assay: Induction of apoptosis in human NCI-H1975 cells harboring EGFR T790M/L858R double mutant after 72 hrs by annexin V/FITC staining-based flow cytometric method; format: functional, cell-based
How it was run: as §1

NCI-H1975 [13] = assay: Induction of apoptosis in human NCI-H1975 cells harboring EGFR T790M/L858R double mutant assessed as viable cells at 4 uM after 72 hrs by annexin V/FITC staining-based flow cytometric method relative to control; format: functional; details: NCI-H1975, 72 h, read-out: Activity
How it was run: as §1

NCI-H1975 [14] = assay: Induction of apoptosis in human NCI-H1975 cells harboring EGFR T790M/L858R double mutant assessed as necrotic cells at 4 uM after 72 hrs by annexin V/FITC staining-based flow cytometric method relative to control; format: functional
How it was run: as §1

NCI-H1975 [15] = assay: Induction of apoptosis in human NCI-H1975 cells harboring EGFR T790M/L858R double mutant assessed as viable cells at 1 uM after 72 hrs by annexin V/FITC staining-based flow cytometric method relative to control; format: functional; details: NCI-H1975, 72 h, read-out: Activity
How it was run: as §1

NCI-H1975 [16] = assay: Induction of apoptosis in human NCI-H1975 cells harboring EGFR T790M/L858R double mutant assessed as late apoptotic cells at 1 uM after 72 hrs by annexin V/FITC staining-based flow cytometric method relative to control; format: functional
How it was run: as §1

NCI-H1975 [17] = assay: Induction of apoptosis in human NCI-H1975 cells harboring EGFR T790M/L858R double mutant assessed as viable cells at 8 uM after 72 hrs by annexin V/FITC staining-based flow cytometric method relative to control; format: functional; details: NCI-H1975, 72 h, read-out: Activity
How it was run: as §1

NCI-H1975 [18] = assay: Induction of apoptosis in human NCI-H1975 cells harboring EGFR T790M/L858R double mutant assessed as early apoptotic cells at 4 uM after 72 hrs by annexin V/FITC staining-based flow cytometric method relative to control; format: functional
How it was run: as §1

C=CC(=O)Nc1cccc(Nc2nc(Nc3ccc(/C=C/c4cc(OC)cc(OC)c4)cc3)ncc2Cl)c1
IC50 [1]: 0.0157 µM
Ratio IC50 [2]: 45 to 177
IC50 (A-431): 1.78 µM
IC50 (A549): 6.84 µM
IC50 [3]: 9.18 µM
IC50 [4]: 0.216 µM
IC50 (HCC827): 3.32 µM
IC50 (NCI-H1975 [5]): 3.76 µM

C=CC(=O)Nc1cccc(Nc2nc(Nc3ccc(/C=C/c4ccc(C)cc4C)cc3)ncc2F)c1
IC50 [1]: 0.0081 µM
Ratio IC50 [2]: 45 to 177
IC50 (A-431): 3.11 µM
IC50 (A549): 1.32 µM
IC50 [3]: 10.4 µM
IC50 [4]: 0.387 µM
IC50 (HCC827): > 20 µM
IC50 (NCI-H1975 [5]): 7.16 µM

C=CC(=O)Nc1cccc(Nc2nc(Nc3ccc(/C=C/c4cc(Cl)cc(Cl)c4)cc3)ncc2Cl)c1
IC50 [1]: 0.0113 µM
Ratio IC50 [2]: 45 to 177
IC50 (A-431): 6.56 µM
IC50 (A549): 15.8 µM
IC50 [3]: 35.2 µM
IC50 [4]: 1.04 µM
IC50 (HCC827): 9.16 µM
IC50 (NCI-H1975 [5]): 6.98 µM

C=CC(=O)Nc1cccc(Nc2nc(Nc3ccc(N4CCN(C(C)=O)CC4)cc3OC)ncc2C(F)(F)F)c1 [ROCILETINIB]
IC50 (A-431): 1.79 µM
IC50 (A549): 3.24 µM
IC50 [3]: 23.8 µM
IC50 (HCC827): 0.031 µM
IC50 (NCI-H1975 [5]): 0.137 µM

C=CC(=O)Nc1cccc(Nc2nc(Nc3ccc(/C=C/c4cc(Cl)cc(Cl)c4)cc3)ncc2F)c1
IC50 [1]: 0.0142 µM
Ratio IC50 [2]: 45 to 177
IC50 (A-431): 1.29 µM
IC50 (A549): 7.01 µM
IC50 [3]: 5.42 µM
IC50 [4]: 0.388 µM
IC50 (HCC827): 10.8 µM
IC50 (NCI-H1975 [5]): 6.98 µM

C=CC(=O)Nc1cccc(Nc2nc(Nc3ccc(/C=C/c4cc(C)cc(C)c4)cc3)ncc2Cl)c1
IC50 [1]: 0.0265 µM
Ratio IC50 [2]: 45 to 177
IC50 (A-431): 5.56 µM
IC50 (A549): 5.59 µM
IC50 [3]: 17 µM
IC50 [4]: 0.607 µM
IC50 (HCC827): 4 µM
IC50 (NCI-H1975 [5]): 2.32 µM

C=CC(=O)Nc1cccc(Nc2nc(Nc3ccc(/C=C/c4ccc(C)cc4C)cc3)ncc2Cl)c1
IC50 [1]: 0.0068 µM
Ratio IC50 [2]: 45 to 177
IC50 (A-431): 3.16 µM
IC50 (A549): 4.94 µM
IC50 [3]: 15.8 µM
IC50 [4]: 0.996 µM
IC50 (HCC827): 9.71 µM
IC50 (NCI-H1975 [5]): 4.39 µM

C=CC(=O)Nc1cccc(Oc2nc(Nc3ccc(/C=C/c4cc(C)cc(C)c4)cc3)ncc2Cl)c1
IC50 [1]: 0.0224 µM
Ratio IC50 [2]: 45 to 177
IC50 (A-431): 4.71 µM
IC50 (A549): 10.8 µM
IC50 [3]: 6.07 µM
IC50 [4]: 0.087 µM
IC50 (HCC827): 11.7 µM
IC50 (NCI-H1975 [5]): 13.7 µM

C=CC(=O)Nc1cccc(Nc2nc(Nc3ccc(/C=C/c4cc(C)cc(C)c4)cc3)ncc2F)c1
Activity (NCI-H1975 [6]): 25.8%
Activity (NCI-H1975 [7]): 3.7%
Activity (NCI-H1975 [8]): 76.1%
IC50 [1]: 0.011 µM
Activity (NCI-H1975 [9]): 3.7%
Activity (NCI-H1975 [10]): 13.2%
Activity (NCI-H1975 [11]): 17.7%
Ratio IC50 [2]: 45 to 177
Activity (NCI-H1975 [12]): Dose-dependent effect
IC50 (A-431): 10.6 µM
viability at 4 µM (NCI-H1975 [13]): 45.7%
IC50 (A549): 12.8 µM
IC50 [3]: 22.5 µM
IC50 [4]: 0.539 µM
Activity (NCI-H1975 [14]): 1.4%
IC50 (HCC827): 2.07 µM
IC50 (NCI-H1975 [5]): 2.91 µM
viability at 1 µM (NCI-H1975 [15]): 55.9%
Activity (NCI-H1975 [16]): 22.7%
viability at 8 µM (NCI-H1975 [17]): 7%
Activity (NCI-H1975 [18]): 27.1%
